Source: ChEMBL document CHEMBL4610079, “Anti-inflammatory Flavanones and Flavones from Tephrosia linearis” (2020)

Assays:
Type in all cases: functional
PBMC [1] = assay: Antiinflammatory activity in LPS-induced human PBMC cells assessed as IL-1beta release at 100 uM after 24 hrs by luminex based bead assay relative to control
In short: (§1)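 Pooled cryopreserved human PBMCs from three donors were thawed and resuspended in RPMI 1640 with 10% FBS, at 100 000 cells/well. Each test item was given at 100 μM from a 20 mM DMSO stock, with 0.5% final DMSO. It was co-incubated with 10 μg/mL LPS for 24 h at 37 °C and 5% CO2. Supernatant was read by MagPix cytokine bead array, expressed as % of LPS control, n = 1.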

PBMC [2] = assay: Antiinflammatory activity in LPS-induced human PBMC cells assessed as GM-CSF release at 100 uM after 24 hrs by luminex based bead assay relative to control; in short: as §1
PBMC [3] = assay: Antiinflammatory activity in LPS-induced human PBMC cells assessed as IL-2 release at 100 uM after 24 hrs by luminex based bead assay relative to control; in short: as §1
PBMC [4] = assay: Antiinflammatory activity in LPS-induced human PBMC cells assessed as TNFalpha release at 100 uM after 24 hrs by luminex based bead assay relative to control; in short: as §1
PBMC [5] = assay: Antiinflammatory activity in LPS-induced human PBMC cells assessed as IL-6 release at 100 uM after 24 hrs by luminex based bead assay relative to control; in short: as §1

How did the Activity (PBMC [1]) turn out when COc1cc(-c2cc(=O)c3ccc(O)cc3o2)ccc1O was run?
The Activity was 109.22%.

And the Activity (PBMC [2])?
The Activity was 92.58%.

And the Activity (PBMC [3])?
Its Activity is 57.64%.

What about the Activity (PBMC [4]) of the same molecule?
The Activity was 3.64%.

And the Activity (PBMC [5])?
The Activity was 100%.

With C=C(C)C(O)Cc1c(O)cc2oc(-c3ccc(O)cc3)cc(=O)c2c1O (stereo not given) as the molecule, how does the Activity (PBMC [1]) read?
The Activity was 103.28%.

What about the Activity (PBMC [2]) of the same molecule?
The Activity was 38.92%.

And the Activity (PBMC [3])?
The Activity was 57.64%.

And the Activity (PBMC [4])?
The Activity was 5.2%.

And the Activity (PBMC [5])?
Its Activity is 238.54%.

What does the source list for COc1cc2oc(-c3ccc(O)c(O)c3)c(O[C@@H]3O[C@@H](C)[C@H](O)[C@@H](O)[C@H]3O)c(=O)c2c(O)c1OC?
Activity (PBMC [1]): 148.44%; Activity (PBMC [2]): 48.79%; Activity (PBMC [3]): 17.72%; Activity (PBMC [4]): 3.83%; Activity (PBMC [5]): 24.94%

For COc1cc([C@@H]2CC(=O)c3cc(OC)c(O)cc3O2)ccc1O, which Activity (PBMC [1]) is on record?
Its Activity is 220.43%.

And the Activity (PBMC [2])?
The Activity was 35.76%.

What about the Activity (PBMC [3]) of the same molecule?
The Activity was 57.6%.

And the Activity (PBMC [4])?
Its Activity is 12.55%.

And the Activity (PBMC [5])?
The Activity was 100%.

COc1c2c(c(/C=C\C(C)(C)O)c3oc(-c4ccccc4)cc(=O)c13)OC(C)(C)C=C2 was tested. Which Activity (PBMC [1]) did it give?
Its Activity is 1.18%.

What about the Activity (PBMC [2]) of the same molecule?
Its Activity is 8.63%.

And the Activity (PBMC [3])?
Its Activity is 57.6%.

And the Activity (PBMC [4])?
The Activity was 0.17%.

What about the Activity (PBMC [5]) of the same molecule?
Its Activity is 0%.

With C=C(C)/C=C/c1c2c(c(O)c3c(=O)cc(-c4ccccc4)oc13)C=CC(C)(C)O2 as the molecule, how does the Activity (PBMC [1]) read?
The Activity was 169.84%.

And the Activity (PBMC [2])?
Its Activity is 78.39%.

What about the Activity (PBMC [3]) of the same molecule?
Its Activity is 17.72%.

What about the Activity (PBMC [4]) of the same molecule?
Its Activity is 1.89%.

And the Activity (PBMC [5])?
Its Activity is 622.32%.

Which results are given for COc1cc2c(c(O)c1CC=C(C)C)C(=O)C[C@@H](c1ccc(O)cc1)O2?
Activity (PBMC [1]): 102.34%; Activity (PBMC [2]): 46.89%; Activity (PBMC [3]): 57.64%; Activity (PBMC [4]): 6.38%; Activity (PBMC [5]): 19.57%

For COc1cc(-c2cc(=O)c3cc(OC)c(O)cc3o2)ccc1O, which Activity (PBMC [1]) is on record?
Its Activity is 170.51%.

And the Activity (PBMC [2])?
The Activity was 17.39%.

What about the Activity (PBMC [3]) of the same molecule?
The Activity was 17.72%.

What about the Activity (PBMC [4]) of the same molecule?
The Activity was 4.03%.

And the Activity (PBMC [5])?
Its Activity is 43.11%.

How did the Activity (PBMC [1]) turn out when CC(=O)OCC1(C)C=Cc2c(cc(O)c3c2O[C@H](c2ccccc2)CC3=O)O1 (stereo not given in full) was run?
Its Activity is 157.09%.

What about the Activity (PBMC [2]) of the same molecule?
The Activity was 40.97%.

And the Activity (PBMC [3])?
Its Activity is 17.72%.

What about the Activity (PBMC [4]) of the same molecule?
The Activity was 2.66%.

And the Activity (PBMC [5])?
The Activity was 43.39%.

With C=C(C)/C=C/c1c2c(c(OC)c3c(=O)cc(-c4ccccc4)oc13)C=CC(C)(C)O2 as the molecule, how does the Activity (PBMC [1]) read?
Its Activity is 75.85%.

What about the Activity (PBMC [2]) of the same molecule?
Its Activity is 83.73%.

What about the Activity (PBMC [3]) of the same molecule?
Its Activity is 57.6%.

What about the Activity (PBMC [4]) of the same molecule?
Its Activity is 3.15%.

And the Activity (PBMC [5])?
Its Activity is 97.43%.

Which results are given for COc1c2c(c(/C=C/C(C)(C)OC)c3oc(-c4ccccc4)cc(=O)c13)OC(C)(C)C=C2?
Activity (PBMC [1]): 68.27%; Activity (PBMC [2]): 17.39%; Activity (PBMC [3]): 57.6%; Activity (PBMC [4]): 0.92%; Activity (PBMC [5]): 10.89%

Which Activity (PBMC [1]) does the source give for COc1c(O)cc2oc(-c3ccc(O)c(O)c3)c(O[C@@H]3O[C@@H](C)[C@H](O)[C@@H](O)[C@H]3O)c(=O)c2c1O here?
The Activity was 4.81%.

What about the Activity (PBMC [2]) of the same molecule?
Its Activity is 8.63%.

What about the Activity (PBMC [3]) of the same molecule?
Its Activity is 57.6%.

And the Activity (PBMC [4])?
The Activity was 0.54%.

What about the Activity (PBMC [5]) of the same molecule?
Its Activity is 0.64%.

With CC(C)=CCc1c(O)cc2oc(-c3ccc(O)cc3)cc(=O)c2c1O as the molecule, how does the Activity (PBMC [1]) read?
The Activity was 40.83%.

And the Activity (PBMC [2])?
Its Activity is 48.79%.

And the Activity (PBMC [3])?
Its Activity is 17.72%.

What about the Activity (PBMC [4]) of the same molecule?
The Activity was 5.01%.

And the Activity (PBMC [5])?
The Activity was 24.72%.

With C=C(C)C(O)Cc1c(OC)cc2c(c1O)C(=O)C[C@@H](c1ccc(O)cc1)O2 (stereo not given in full) as the molecule, how does the Activity (PBMC [1]) read?
The Activity was 53.77%.

And the Activity (PBMC [2])?
The Activity was 32.47%.

What about the Activity (PBMC [3]) of the same molecule?
Its Activity is 17.72%.

And the Activity (PBMC [4])?
Its Activity is 4.03%.

And the Activity (PBMC [5])?
The Activity was 25.79%.

What does the source list for O=c1cc(-c2ccc(O)cc2)oc2cc(O)cc(O)c12 [APIGENIN]?
Activity (PBMC [1]): 105.17%; Activity (PBMC [2]): 32.47%; Activity (PBMC [3]): 57.6%; Activity (PBMC [4]): 4.22%; Activity (PBMC [5]): 48.33%

Which Activity (PBMC [1]) does the source give for CC1(C)C=Cc2c(cc(O)c3c(=O)cc(-c4ccc(O)cc4)oc23)O1 [ATALANTOFLAVONE] here?
Its Activity is 48.35%.

And the Activity (PBMC [2])?
Its Activity is 4.87%.

And the Activity (PBMC [3])?
The Activity was 57.64%.

What about the Activity (PBMC [4]) of the same molecule?
Its Activity is 1.12%.

And the Activity (PBMC [5])?
The Activity was 7.23%.

Which Activity (PBMC [1]) does the source give for CC(C)Cc1ccc(C(C)C(=O)O)cc1 (stereo not given) [IBUPROFEN] here?
Its Activity is 199.29%.

And the Activity (PBMC [2])?
Its Activity is 47.76%.

What about the Activity (PBMC [3]) of the same molecule?
Its Activity is 80.33%.

What about the Activity (PBMC [4]) of the same molecule?
The Activity was 12.23%.

What about the Activity (PBMC [5]) of the same molecule?
The Activity was 46.46%.

With O=c1cc(-c2ccc(O)c(O)c2)oc2cc(O)cc(O)c12 [LUTEOLIN] as the molecule, how does the Activity (PBMC [1]) read?
The Activity was 0.67%.

What about the Activity (PBMC [2]) of the same molecule?
The Activity was 8.63%.

And the Activity (PBMC [3])?
The Activity was 57.6%.

What about the Activity (PBMC [4]) of the same molecule?
Its Activity is 0.17%.

And the Activity (PBMC [5])?
Its Activity is 0.04%.

How did the Activity (PBMC [1]) turn out when COc1cc(O)c2c(=O)cc(-c3ccc(O)c(OC)c3)oc2c1 [VELUTIN] was run?
Its Activity is 0.8%.

And the Activity (PBMC [2])?
Its Activity is 8.63%.

What about the Activity (PBMC [3]) of the same molecule?
Its Activity is 57.6%.

And the Activity (PBMC [4])?
The Activity was 0.92%.

What about the Activity (PBMC [5]) of the same molecule?
Its Activity is 0.09%.
